Measurements reported in ChEMBL document CHEMBL5608183, “Synthesis and evaluation of 3,4,5-trisubstituted triazoles as G protein-biased kappa opioid receptor agonists” (Eur J Med Chem, 2024).
Calls of active or inactive are those of the source. The calls are words filed in the database; no cut-off is given here.

Columns and labels:
[1] = molecular target: T1, Kappa-type opioid receptor (Homo sapiens, UniProt P41145); experiment: Agonist activity at human kappa opioid receptor tranfected in U2OS cells co-transfected with arrestin2-EFC assessed as induction of beta arrestin2 recruitment incubated for 90 mins by Synergy HT luminometer; assay type: functional, cell-based
How it was run: (§1)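 PathHunter enzyme-fragment complementation in U2OS cells stably expressing hKOR and βarrestin2, grown in MEM with 10% FBS, geneticin and hygromycin B, run per manufacturer's protocol. Concentration–response curves were fit by three-parameter nonlinear regression, normalized to vehicle and to maximal stimulation by the reference agonist U69,593 on the same plate. 2–4 replicates per experiment; n ≥ 3 independent experiments; 95% CI.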

[2] = molecular target: T1, Kappa-type opioid receptor; experiment: Agonist activity at human kappa opioid receptor tranfected in U2OS cells co-transfected with arrestin2-EFC assessed as induction of beta arrestin2 recruitment by measuring maximum efficacy incubated for 90 mins by Synergy HT luminometer relative to […]; assay type: functional, cell-based; conditions: filed as agonist
How it was run: as §1, with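 “plate.” for “plate. 2–4 replicates per experiment; n ≥ 3 independent experiments; 95% CI.”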

[3] = molecular target: T1, Kappa-type opioid receptor; experiment: Agonist activity at recombinant human kappa opioid receptor extracted from CHO cell membrane assessed as induction of [35S]GTPgammaS binding incubated for 1 hr by TopCount NXT Microplate Scintillation and Luminescence Counter analysis; assay type: functional, cell membranes
[4] = molecular target: T1, Kappa-type opioid receptor; experiment: Agonist activity at recombinant human kappa opioid receptor extracted from CHO cell membrane assessed as induction of [35S]GTPgammaS binding by measuring maximum efficacy at 10 uM incubated for 1 hr by TopCount NXT Microplate Scintillation and Luminescence Counter analysis relative to U69,593; assay type: functional, cell membranes; conditions: filed as agonist
[5] = Metabolic stability in mouse liver microsome assessed as half life at 1 uM by LC-MS/MS analysis; assay type: ADME; conditions: liver microsomes
How it was run: (§2)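 Hepatic microsomes (1 mg/mL) were incubated with 1 μM compound at 37 °C with continuous shaking. Reactions were quenched with acetonitrile at 5-min intervals over 1 h and filtered. Half-life was determined by LC-MS/MS.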

[6] = Metabolic stability in human liver microsome assessed as half life at 1 uM by LC-MS/MS analysis; assay type: ADME, microsomes; conditions: for half-life at 1 µM: liver microsomes; for t1/2: microsomes, 1 µM; how it was run: as §2

T1 sequence (P41145 whole entry, the tested form may be a part): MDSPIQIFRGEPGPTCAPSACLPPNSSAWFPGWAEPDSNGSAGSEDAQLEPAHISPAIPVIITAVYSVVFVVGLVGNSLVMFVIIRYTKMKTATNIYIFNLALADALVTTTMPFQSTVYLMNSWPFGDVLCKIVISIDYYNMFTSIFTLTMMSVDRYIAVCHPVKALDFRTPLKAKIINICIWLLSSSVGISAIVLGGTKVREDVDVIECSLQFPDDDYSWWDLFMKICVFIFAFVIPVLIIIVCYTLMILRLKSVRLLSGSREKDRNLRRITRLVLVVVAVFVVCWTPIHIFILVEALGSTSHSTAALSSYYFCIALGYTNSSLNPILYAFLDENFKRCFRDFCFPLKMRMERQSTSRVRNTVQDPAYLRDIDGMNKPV

Cc1ccc(CCc2nnc(-c3ncccn3)n2Cc2cccs2)cc1C(F)(F)F
EC50 [1]: 2.22 µM
Emax [2]: 150%
EC50 [3]: 0.057 µM

Fc1ccc(CCc2nnc(-c3ccccn3)n2Cc2cccs2)cc1
EC50 [1]: 2.64 µM
Emax [2]: 97%
Emax [4]: 90%
EC50 [3]: 0.284 µM

Cc1ccc(/C=C/c2nnc(-c3nccn3C)n2Cc2cccs2)cc1C(F)(F)F
EC50 [3]: 0.787 µM

Brc1ccccc1CCc1nnc(-c2ccccn2)n1Cc1cccs1
Emax [4]: 84%
EC50 [3]: 0.358 µM

COc1ccc(CCc2nnc(-c3ccccn3)n2Cc2cccs2)cc1
EC50 [3]: 0.122 µM

Clc1ccc(CCc2nnc(-c3ccccn3)n2Cc2cccs2)cc1Cl
EC50 [1]: 0.319 µM
half-life at 1 µM [5]: 1.2 min
half-life at 1 µM [6]: 1.5 min
EC50 [3]: 0.005 µM

Cc1ccc(CCc2nnc(-c3ccccc3)n2Cc2cccs2)cc1C(F)(F)F
half-life at 1 µM [5]: 0.9 min
half-life at 1 µM [6]: 1.8 min
EC50 [3]: 0.406 µM

Cc1ccc(/C=C/c2nnc(-c3ccccn3)n2Cc2nccs2)cc1C(F)(F)F
Emax [4]: 83%
EC50 [3]: 1.13 µM

Cc1ccc(CCc2nnc(-c3ccccn3)n2Cc2ccco2)cc1C(F)(F)F
EC50 [1]: 0.803 µM
half-life at 1 µM [5]: 0.8 min
Emax [4]: 90%
t1/2 [6]: 0.9 min
EC50 [3]: 0.021 µM

Cc1ccc(/C=C/c2nnc(-c3ccccn3)n2Cc2cccs2)cc1C(F)(F)F
half-life at 1 µM [5]: 30.2 min
Emax [4]: 79%
half-life at 1 µM [6]: 22 min
EC50 [3]: 0.496 µM

FC(Cc1nnc(-c2ccccn2)n1Cc1cccs1)c1ccccc1 (configuration not stated)
half-life at 1 µM [5]: 0.9 min
Emax [4]: 82%
half-life at 1 µM [6]: 7.2 min

c1ccc(-c2nnc(-c3ccccn3)n2Cc2cccs2)cc1
half-life at 1 µM [5]: 1 min
half-life at 1 µM [6]: 69.7 min

Cc1ccc(CSc2nnc(-c3ccccn3)n2Cc2ccco2)cc1C(F)(F)F
t1/2 [6]: 1.1 min

Brc1ccc(CCc2nnc(-c3ccccn3)n2Cc2cccs2)cc1
EC50 [1]: 0.723 µM
Emax [2]: 93%
Emax [4]: 92%
EC50 [3]: 0.02 µM

Cc1ccc(CCc2nnc(-c3ccccn3)n2-c2ccccc2)cc1C(F)(F)F
half-life at 1 µM [5]: 1 min
half-life at 1 µM [6]: 1.6 min
Activity [3]: inactive

Cc1ccc(CCc2nnc(-c3ccccn3)n2Cc2ccccc2)cc1C(F)(F)F
EC50 [1]: 6.74 µM
half-life at 1 µM [5]: 1.3 min
Emax [2]: 183%
half-life at 1 µM [6]: 0.9 min
EC50 [3]: 0.083 µM

c1ccc(-c2nnc(CCc3cccc4ccccc34)n2Cc2cccs2)nc1
EC50 [3]: 0.184 µM

Cc1ccc(CCc2nnc(-c3nccn3C)n2Cc2cccs2)cc1C(F)(F)F
EC50 [1]: 1.02 µM
half-life at 1 µM [5]: 1.5 min
Emax [2]: 132%
Emax [4]: 91%
half-life at 1 µM [6]: 3.1 min
EC50 [3]: 0.034 µM

Cc1ccc(CCc2nnc(-c3ccccn3)n2Cc2cccnc2)cc1C(F)(F)F
EC50 [1]: 0.421 µM
half-life at 1 µM [5]: 1.6 min
Emax [2]: 119%
Emax [4]: 87%
half-life at 1 µM [6]: 1.7 min
EC50 [3]: 0.055 µM

Cc1ccc(CCc2nnc(-c3ncccc3C)n2Cc2cccs2)cc1C(F)(F)F
EC50 [1]: 1.61 µM
Emax [2]: 118%
EC50 [3]: 0.013 µM

Cc1ccc(CCc2nnc(-c3ccccn3)n2Cc2nccs2)cc1C(F)(F)F
EC50 [1]: 1.29 µM
Emax [2]: 95%
Emax [4]: 64%
EC50 [3]: 0.034 µM
